Series [1] relates to Human immunodeficiency virus 1. Description: Antiviral activity against HIV1 3B in human C8166 cells assessed as inhibition of virus-induced cytopathic effect. Format: functional, organism-based. To be noted: Human immunodeficiency virus 1, 3B. Summed up:
(§1)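 C8166 cells were used for both assays, with AZT as the positive control. Protection from HIV-1 cytopathic effect gave the EC50, and MTT viability on the same cells, run in parallel, gave the CC50.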
(In general: Damage to the host cells serves as the signal in cytopathic effect assays.)

Series [2] is described as follows: Selectivity index, CC50 for human C8166 cells to EC50 for HIV1 3B. Format: toxicity, cell-based. To be noted: read-out: Ratio CC50/EC50. The gist of the method:
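The ratio is built from a CC50 (MTT viability of C8166 cells) and an EC50 (inhibition of HIV-1 cytopathic effect in C8166 cells), both determined in parallel.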

Series [3] in a line: Cytotoxicity against human C8166 cells by MTT method. It counts as cell-based. Summed up: as §1
(Tetrazolium dyes change colour on reduction, which living cells bring about.)

Converted amounts (≈) assume the structure as drawn. Where only a bound is given, the exact number is not on record here.

A word on the EC50: it is the midpoint of the concentration-response curve. As a reminder, the CC50 is the concentration that lowers cell viability or growth by half. `CC1=C[C@@H]([C@H]2[C@H](C)C(=O)[C@@]3(C)CC[C@]45C[C@]67OC(=O)C[C@H]6OC(C)(C)[C@@H]7C[C@H](O)[C@H]4C(=O)[C@@](O)(O5)[C@@H]23)OC1=O` [LANCIFODILACTONE I]: in series [1], the EC50 came to 96.4 mg/L (≈ 177 µM). Besides, the selectivity ratio in series [2] is greater than 2.08. The CC50 in series [3] was greater than 200 mg/L.

With `C[C@@H]1C(=O)[C@@]2(C)CC[C@]34C[C@]56OC(=O)C[C@H]5OC(C)(C)[C@@H]6C[C@H](O)[C@H]3C(=O)[C@@]3(O[C@H]5[C@H](OC(=O)[C@]5(C)O)[C@@H]1[C@H]32)O4` [LANCIFODILACTONE L], in series [1], the EC50 is 100 mg/L (≈ 178 µM). Also, the selectivity ratio in series [2] is greater than 2. Moreover, in series [3], the CC50 is greater than 200 mg/L.

Take `CC1=C[C@@H]([C@H]2[C@H](C)C(=O)[C@@]3(C)CC[C@]45C[C@]67OC(=O)C[C@H]6OC(C)(C)[C@@H]7CC=C4C(=O)[C@@](O)(O5)[C@@H]23)OC1=O` [LANCIFODILACTONE K]: the EC50 in series [1] was determined as 78.5 mg/L (≈ 149 µM). For the same molecule, the selectivity ratio in series [2] is greater than 2.55. Also, in series [3], the CC50 was greater than 200 mg/L.

Regarding `Cc1cn([C@H]2C[C@H](N=[N+]=[N-])[C@@H](CO)O2)c(=O)[nH]c1=O` [ZIDOVUDINE], the EC50 in series [1] came to 0.0033 mg/L (≈ 0.0123 µM). Besides, the selectivity ratio in series [2] was greater than 60600. Also, the CC50 in series [3] was greater than 200 mg/L.

Turning to `CC(=O)O[C@H]1C[C@H]2C(C)(C)O[C@@H]3CC(=O)O[C@@]32C[C@]23CC[C@]4(C)C(=O)[C@@H](C)[C@H]([C@@H]5C=C(C)C(=O)O5)[C@@H]4[C@](O)(O2)C(=O)[C@H]13` [LANCIFODILACTONE J], in series [1], the EC50 was 88.3 mg/L (≈ 151 µM). The selectivity ratio in series [2] was greater than 2.26. The CC50 in series [3] was greater than 200 mg/L.

With `C[C@@H]1C(=O)[C@@]2(C)CC[C@]34C[C@]56OC(=O)C[C@H]5OC(C)(C)[C@@H]6CC=C3C(=O)[C@@]3(O[C@H]5[C@H](OC(=O)[C@]5(C)O)[C@@H]1[C@H]32)O4` [LANCIFODILACTONE N], the EC50 in series [1] is 77.6 mg/L (≈ 143 µM). Besides, the selectivity ratio in series [2] was 2.4. The CC50 in series [3] is 186 mg/L (≈ 343 µM).

With `CC1=C2[C@H]3OC(=O)[C@@H](C)[C@H]3O[C@]34O[C@@]5(CC[C@](C)(C1=O)[C@H]23)C[C@]12OC(=O)C[C@H]1OC(C)(C)[C@@H]2C[C@H](O)[C@H]5C4=O` [LANCIFODILACTONE M], the EC50 in series [1] was determined as 76.6 mg/L (≈ 141 µM). The selectivity ratio in series [2] is greater than 2.61. Besides, the CC50 in series [3] was greater than 200 mg/L.

The record behind these values is ChEMBL document CHEMBL1157326, “Nortriterpenoids from Schisandra lancifolia” (J Nat Prod, 2006).
